Reference: ChEMBL document CHEMBL4257472, “Antitumor effect of sikokianin C, a selective cystathionine β-synthase inhibitor, against human colon cancer in vitro and in vivo” (Medchemcomm, 2018)
Calls of active or inactive are those of the source. The rule behind the calls is not given here.

What was measured:
[1] = tested on: HT-29; assay: Antitumor activity against human HT-29 cells xenografted in BALB/c nude mouse assessed as tumor growth inhibition at 10 mg/kg, sc administered once daily for 6 days followed by 1 day interval and subsequent dosing for 6 days; format: functional, organism-based
Summary of the method: (§1)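 Male BALB/c nude mice, five weeks old, given s.c. HT29 cells (100 μL of 1 × 10^7 cells/mL) in the right armpit. Randomized when tumours reached about 100 mm3. Daily s.c. dosing at 3 or 10 mg/kg/d, vehicle 1% DMSO with 0.5% carboxymethylcellulose in PBS, 6 d on and 1 d off, 12 treatments in total, n = 6. Tumour volume by calipers (0.5 × L × W²) and body weight monitored. Tumours excised and weighed on day 28.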

[2] = tested on: HT-29; assay: Antiproliferative activity against human HT-29 cells after 24 hrs by CCK8 assay; format: functional, cell-based; details: HT-29, 24 h
Summary of the method: (§2)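 HT29 cells grown in DMEM with 10% FBS and 1% penicillin–streptomycin, 37 °C, 5% CO2. Seeded at 1 × 10^4 cells/well, cultured 24 h, then exposed to varying compound concentrations for 24 h. CCK-8 added for 2 h at 37 °C and OD450 read. Viability expressed as % of untreated medium control. IC50 fitted from means ± SD (n = 4). Knockdown cells were transfected with CBS siRNA for 48 h beforehand.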

[3] = molecular target: T1, Cystathionine beta-synthase (Homo sapiens, UniProt P35520); assay: Inhibition of full-length GST-fused human CBS assessed as reduction in H2S production using 2 mM […] as substrate preincubated for 3 mins followed by substrate addition
T1 sequence (P35520 whole entry): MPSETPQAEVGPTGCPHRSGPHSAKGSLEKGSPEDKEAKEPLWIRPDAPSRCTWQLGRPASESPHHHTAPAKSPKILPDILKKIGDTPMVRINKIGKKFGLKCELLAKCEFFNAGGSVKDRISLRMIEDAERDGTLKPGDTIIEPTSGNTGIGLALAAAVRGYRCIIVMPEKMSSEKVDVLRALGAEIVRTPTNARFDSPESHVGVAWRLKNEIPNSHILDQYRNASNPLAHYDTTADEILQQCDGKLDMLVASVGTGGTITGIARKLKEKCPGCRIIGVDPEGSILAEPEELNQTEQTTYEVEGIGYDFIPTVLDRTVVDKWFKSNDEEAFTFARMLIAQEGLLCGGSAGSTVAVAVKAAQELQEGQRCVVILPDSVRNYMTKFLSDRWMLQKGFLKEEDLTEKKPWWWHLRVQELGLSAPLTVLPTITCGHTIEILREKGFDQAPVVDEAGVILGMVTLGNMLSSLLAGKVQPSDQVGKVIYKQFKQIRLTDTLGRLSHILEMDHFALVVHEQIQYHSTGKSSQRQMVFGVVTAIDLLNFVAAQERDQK
Summary of the method: (§3)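 Lead sulfide H2S assay on purified human CBS (5 μg, wild-type or alanine mutant) in 200 μL of 50 mM HEPES pH 7.4 with 5% DMSO and 0.4 mM lead nitrate. Enzyme and 2 mM homocysteine preincubated 3 min at 37 °C, then 2 mM cysteine added. Lead sulfide read at 390 nm (ε 5500 M−1 cm−1). Activity is relative to a DMSO control, mean ± SD (n = 3). The detergent test included 0.01% Triton X-100.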

[4] = tested on: Mus musculus; assay: Toxicity in BALB/c nude mouse xenografted with human HT-29 cells assessed as effect on body weight at 10 mg/kg, sc administered once daily for 6 days followed by 1 day interval and subsequent dosing for 6 days; format: organism-based; details: in vivo; summary of the method: as §1
[5] = molecular target: T2, Cystathionine beta-synthase (Homo sapiens) (UniProt P35520); assay: Non-competitive inhibition of full-length GST-fused human CBS using […] as substrate by Lineweaver-burk plot analysis
T2 sequence (whole entry): T1 sequence (P35520 whole entry)

[6] = tested on: HT-29; assay: Antiproliferative activity against human HT-29 cells harboring CBS SiRNA after 24 hrs by CCK8 assay; format: functional, cell-based; details: HT-29, 24 h; summary of the method: as §2
[7] = tested on: HT-29; assay: Antitumor activity against human HT-29 cells xenografted in BALB/c nude mouse assessed as reduction in tumor weight at 10 mg/kg, sc administered once daily for 6 days followed by 1 day interval and subsequent dosing for 6 days relative to control; format: functional; design: scale not given: the % may be the effect or the level left; summary of the method: as §1
[8] = molecular target: Cystathionine beta-synthase (Homo sapiens, UniProt P35520, H203A); assay: Inhibition of human CBS H203A mutant assessed as reduction in H2S production using […] preincubated for 3 mins followed by substrate addition; summary of the method: as §3
Cystathionine beta-synthase (Homo sapiens, UniProt P35520, H203A), sequence (P35520 whole entry H203A, the tested form may be a part): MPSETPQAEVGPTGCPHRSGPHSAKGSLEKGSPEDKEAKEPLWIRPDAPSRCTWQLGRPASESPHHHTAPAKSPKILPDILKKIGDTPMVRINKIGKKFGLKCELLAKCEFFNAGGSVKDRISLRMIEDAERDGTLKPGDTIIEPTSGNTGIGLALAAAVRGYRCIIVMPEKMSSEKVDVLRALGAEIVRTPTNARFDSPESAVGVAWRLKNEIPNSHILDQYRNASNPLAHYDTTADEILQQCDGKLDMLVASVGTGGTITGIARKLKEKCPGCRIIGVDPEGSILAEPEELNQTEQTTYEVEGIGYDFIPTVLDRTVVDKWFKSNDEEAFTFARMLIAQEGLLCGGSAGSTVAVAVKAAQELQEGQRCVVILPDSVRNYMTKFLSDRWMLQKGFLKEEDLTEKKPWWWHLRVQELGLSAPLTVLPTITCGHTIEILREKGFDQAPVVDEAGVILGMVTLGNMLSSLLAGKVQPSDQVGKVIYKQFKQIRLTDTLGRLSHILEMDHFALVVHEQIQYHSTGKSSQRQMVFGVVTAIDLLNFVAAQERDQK

[9] = molecular target: T1, Cystathionine beta-synthase; assay: Inhibition of full-length GST-fused human CBS assessed as reduction in H2S production using […] as substrate preincubated for 3 mins followed by substrate addition measured in presence of Triton X-100; summary of the method: as §3
[10] = tested on: HT-29; assay: Induction of apoptosis in human HT-29 cells at 0.5 uM after 24 hrs by Annexin V-FITC/propidium iodide staining based flow cytometry relative to control; format: functional
Summary of the method: (§4)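 HT29 cells seeded at 5 × 10^5 per well and treated 24 h with 0.5, 1 or 2 μM compound. Cells trypsinized, washed in cold PBS, stained with FITC–Annexin V and PI for 15 min in the dark at room temperature. 10 000 cells analysed by flow cytometry. Annexin V-positive percentage reported as mean ± SD of three independent experiments.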

[11] = species: Homo sapiens; assay: Selectivity ratio of IC50 for human CBS H203A mutant to IC50 for full-length GST-fused human CBS
[12] = tested on: Mus musculus; assay: Toxicity in BALB/c nude mouse xenografted with human HT-29 cells assessed as effect on body weight at 3 to 10 mg/kg, sc administered once daily for 6 days followed by 1 day interval and subsequent dosing for 6 days; format: organism-based; details: in vivo; summary of the method: as §1
[13] = tested on: HT-29; assay: Induction of apoptosis in human HT-29 cells after 24 hrs by Annexin V-FITC/propidium iodide staining based flow cytometry; format: functional, cell-based; summary of the method: as §4
[14] = molecular target: Cystathionine beta-synthase (Homo sapiens, UniProt P35520, Y223A); assay: Inhibition of human CBS Y223A mutant assessed as reduction in H2S production using 2 mM […] as substrate preincubated for 3 mins followed by substrate addition; summary of the method: as §3
Cystathionine beta-synthase (Homo sapiens, UniProt P35520, Y223A), sequence (P35520 whole entry Y223A): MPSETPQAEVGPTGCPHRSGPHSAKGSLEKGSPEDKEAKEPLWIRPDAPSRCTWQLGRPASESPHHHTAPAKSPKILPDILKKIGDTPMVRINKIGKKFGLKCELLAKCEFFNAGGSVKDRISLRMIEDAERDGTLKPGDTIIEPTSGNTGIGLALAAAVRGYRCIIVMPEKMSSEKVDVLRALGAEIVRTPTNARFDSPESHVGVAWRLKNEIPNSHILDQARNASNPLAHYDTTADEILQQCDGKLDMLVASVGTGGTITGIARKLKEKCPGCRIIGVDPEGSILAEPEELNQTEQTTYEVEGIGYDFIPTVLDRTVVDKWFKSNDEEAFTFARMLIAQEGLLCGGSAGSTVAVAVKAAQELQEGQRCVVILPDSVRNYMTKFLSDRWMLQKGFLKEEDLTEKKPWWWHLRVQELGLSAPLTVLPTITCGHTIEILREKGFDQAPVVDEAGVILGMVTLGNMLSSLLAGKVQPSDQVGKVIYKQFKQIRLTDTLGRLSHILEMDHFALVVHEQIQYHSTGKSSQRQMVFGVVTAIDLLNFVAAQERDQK

[15] = molecular target: Cystathionine beta-synthase (Homo sapiens, UniProt P35520, T193A); assay: Inhibition of human CBS T193A mutant assessed as reduction in H2S production using […] as substrate preincubated for 3 mins followed by substrate addition; summary of the method: as §3
Cystathionine beta-synthase (Homo sapiens, UniProt P35520, T193A), sequence (P35520 whole entry T193A, the tested form may be a part): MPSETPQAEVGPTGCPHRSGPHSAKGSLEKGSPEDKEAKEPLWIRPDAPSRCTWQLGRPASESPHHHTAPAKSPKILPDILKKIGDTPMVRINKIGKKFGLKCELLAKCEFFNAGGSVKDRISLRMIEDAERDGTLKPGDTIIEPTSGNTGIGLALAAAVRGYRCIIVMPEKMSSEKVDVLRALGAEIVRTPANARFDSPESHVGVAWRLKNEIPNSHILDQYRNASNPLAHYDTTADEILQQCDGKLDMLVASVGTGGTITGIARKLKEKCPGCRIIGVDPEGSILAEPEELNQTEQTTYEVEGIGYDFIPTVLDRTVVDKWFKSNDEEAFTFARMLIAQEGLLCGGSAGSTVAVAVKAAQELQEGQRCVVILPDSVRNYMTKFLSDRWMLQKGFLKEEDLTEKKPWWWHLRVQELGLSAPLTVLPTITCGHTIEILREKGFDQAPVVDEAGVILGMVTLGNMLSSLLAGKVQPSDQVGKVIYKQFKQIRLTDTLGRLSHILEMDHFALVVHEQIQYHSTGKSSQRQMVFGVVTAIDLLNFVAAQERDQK

[16] = species: Homo sapiens; assay: Selectivity ratio of IC50 for human CBS Y308A mutant to IC50 for full-length GST-fused human CBS
[17] = molecular target: T1, Cystathionine beta-synthase; assay: Inhibition of full-length GST-fused human CBS assessed as reduction in H2S production using 20 mM […] as substrate preincubated for 3 mins followed by substrate addition
Summary of the method: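 Same lead sulfide H2S assay on purified human wild-type CBS (5 μg, 50 mM HEPES pH 7.4, 5% DMSO, 0.4 mM lead nitrate, 37 °C), with cysteine raised to 20 mM and homocysteine kept at 2 mM. Lead sulfide read at 390 nm.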

[18] = tested on: HT-29; assay: Induction of apoptosis in human HT-29 cells at 2 uM after 24 hrs by Annexin V-FITC/propidium iodide staining based flow cytometry relative to control; format: functional; summary of the method: as §4
[19] = molecular target: Cystathionine beta-synthase (Homo sapiens, UniProt P35520, Y308A); assay: Inhibition of human CBS Y308A mutant assessed as reduction in H2S production using 2 mM […] as substrate preincubated for 3 mins followed by substrate addition; summary of the method: as §3
Cystathionine beta-synthase (Homo sapiens, UniProt P35520, Y308A), sequence (P35520 whole entry Y308A): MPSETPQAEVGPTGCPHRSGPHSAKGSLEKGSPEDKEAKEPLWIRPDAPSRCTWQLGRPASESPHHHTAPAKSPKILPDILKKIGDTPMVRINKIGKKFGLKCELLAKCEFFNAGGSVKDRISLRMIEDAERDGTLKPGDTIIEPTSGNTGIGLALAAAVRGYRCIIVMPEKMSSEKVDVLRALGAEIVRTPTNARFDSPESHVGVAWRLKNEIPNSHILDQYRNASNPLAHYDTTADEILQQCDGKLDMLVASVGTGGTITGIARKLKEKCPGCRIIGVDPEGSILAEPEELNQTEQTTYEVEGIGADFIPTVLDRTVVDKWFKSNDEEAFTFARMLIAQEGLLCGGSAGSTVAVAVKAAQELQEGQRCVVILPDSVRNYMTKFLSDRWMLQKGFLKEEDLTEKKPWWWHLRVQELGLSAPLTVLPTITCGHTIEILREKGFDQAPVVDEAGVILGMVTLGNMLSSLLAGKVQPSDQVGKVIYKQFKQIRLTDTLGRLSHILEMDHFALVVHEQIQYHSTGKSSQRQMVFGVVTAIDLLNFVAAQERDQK

[20] = molecular target: Cystathionine beta-synthase (Homo sapiens, UniProt P35520, N194A); assay: Inhibition of human CBS N194A mutant assessed as reduction in H2S production using 2 mM […] as substrate preincubated for 3 mins followed by substrate addition; summary of the method: as §3
Cystathionine beta-synthase (Homo sapiens, UniProt P35520, N194A), sequence (P35520 whole entry N194A): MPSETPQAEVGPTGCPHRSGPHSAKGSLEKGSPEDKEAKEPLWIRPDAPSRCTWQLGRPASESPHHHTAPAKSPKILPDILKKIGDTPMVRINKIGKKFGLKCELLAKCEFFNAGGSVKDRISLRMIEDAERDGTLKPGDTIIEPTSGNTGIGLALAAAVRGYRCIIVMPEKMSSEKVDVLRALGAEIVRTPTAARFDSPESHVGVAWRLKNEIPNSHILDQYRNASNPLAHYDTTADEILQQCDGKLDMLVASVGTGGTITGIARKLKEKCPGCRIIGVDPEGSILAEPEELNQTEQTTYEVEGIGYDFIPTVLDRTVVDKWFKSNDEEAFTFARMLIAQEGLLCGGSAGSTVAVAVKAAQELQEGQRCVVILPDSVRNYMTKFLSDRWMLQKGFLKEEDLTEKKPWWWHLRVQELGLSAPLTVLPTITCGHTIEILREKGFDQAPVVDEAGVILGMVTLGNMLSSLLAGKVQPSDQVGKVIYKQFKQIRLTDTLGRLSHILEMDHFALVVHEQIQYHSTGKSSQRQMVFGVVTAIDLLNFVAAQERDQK

[21] = Selectivity ratio of IC50 for human HT-29 cells harboring CBS SiRNA to IC50 for human HT-29 cells; format: functional
[22] = tested on: HT-29; assay: Induction of apoptosis in human HT-29 cells at 1 uM after 24 hrs by Annexin V-FITC/propidium iodide staining based flow cytometry relative to control; format: functional; summary of the method: as §4
[23] = tested on: HT-29; assay: Antitumor activity against human HT-29 cells xenografted in sc dosed BALB/c nude mouse assessed as tumor growth inhibition administered once daily for 6 days followed by 1 day interval and subsequent dosing for 6 days; format: functional, organism-based; summary of the method: as §1
[24] = molecular target: T2, Cystathionine beta-synthase (Homo sapiens); assay: Competitive inhibition of full-length GST-fused human CBS up to 10 uM using […] as substrate by Lineweaver-burk plot analysis

For `NOCC(=O)O` [CARBOXYMETHOXYLAMINE], the TGI [1] was “Active”, the IC50 [2] was 159 µM and the IC50 [3] was 7.5 µM. The Activity [4] was “Non-Toxic”, the inhibition [5] was “Active” and the IC50 [6] was 287 µM. For the same compound, the Activity [7] was 44%.
Work on `COc1ccc([C@H]2Oc3cc(O)cc(O)c3C(=O)[C@@H]2[C@H]2C(=O)c3c(O)cc(O)cc3O[C@@H]2c2ccc(O)cc2)cc1` [SIKOKIANIN C] yielded an IC50 [8] of 43 µM, an IC50 [9] of 1.4 µM and an Activity [10] of 17.1%. The Ratio IC50 [11] was 48, the Activity [12] was “Non-Toxic” and the IC50 [2] was 1.6 µM. The IC50 [3] was 0.9 µM, the Activity [13] was “Dose-dependent effect” and the IC50 [14] was 16.9 µM. For the same compound, the IC50 [15] was 11.2 µM, the Ratio IC50 [16] was 27 and the IC50 [17] was 5.5 µM. It also gave an Activity [18] of 31.5%, an IC50 [19] of 24 µM and an IC50 [20] of 18.7 µM. The “Ratio IC50” value [21] was 3, the Activity [22] was 22% and the IC50 [6] was 4.7 µM. The Activity [23] was “Dose-dependent effect”, the Activity [7] was 46% and the inhibition [24] was “Active”.
